Compound activity from PubChem.
A selection: hits, their analogues and other compounds. The true share with any hit is near 2.7%.
ASAP1 inh = inhibitors of human ASAP1 ArfGAP activity; ASAP1-stimulated ARF1 GTP hydrolysis, GDP FP detection; hit rate 0.19% among 360,000; Q9ULH1; inhibition, % at 16.5 µM; in the data active means inhibition above about 25%;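 further: 0% = vehicle with enzyme and substrate and 100% = no enzyme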
ARFGAP1 inhibitor = inhibitors of rat ARFGAP1; Q62848; hit rate 0.26% among 360,000; Arfgap1-stimulated ARF1 GTP hydrolysis, GDP FP detection; inhibition, % at 16.5 µM;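 active means inhibition above a per-plate limit, mean inhibition of low control wells plus 3 SD, cut at about 25% in these data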;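 further: 0% = DMSO wells with enzyme and 100% = wells lacking Arfgap1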
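Material – truncated rat Arfgap1 GAP domain · Buffer or medium – HEPES-based buffer, pH 7.5 · Reagent – human ARF1(Δ1-17)-GTP substrate · Dosing – 16.5 µM single point, 1.26% DMSO · Schedule – GTP hydrolysis reaction 2 h at 25 °C · Technique – GDP detection by fluorescence polarization · Benchmarks – No-Arfgap1 wells (100%) versus DMSO full-reaction wells (0%) · Repeats – single replicate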
PAFAH1B3 FP inh = inhibitors of human PAFAH1B3; recombinant PAFAH1B3, FP-rhodamine probe, fluorescence polarization; inhibition, % at 3.39 µM; Q15102; hit rate 0.28% among 340,000;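 active means inhibition above the screen-wide average of all tested compounds plus 3 SD, cut at about 25% in these data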;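 further: 0% = enzyme with DMSO only and 100% = wells lacking PAFAH1B3 protein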
Target sequence (Q15102 whole entry, looked up): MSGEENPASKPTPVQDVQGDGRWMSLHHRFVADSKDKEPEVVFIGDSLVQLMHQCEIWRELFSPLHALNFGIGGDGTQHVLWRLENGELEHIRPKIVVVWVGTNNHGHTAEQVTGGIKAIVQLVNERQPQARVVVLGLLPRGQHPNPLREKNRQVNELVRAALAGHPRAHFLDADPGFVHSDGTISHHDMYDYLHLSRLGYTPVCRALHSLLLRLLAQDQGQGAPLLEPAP
PAFAH1B2 FP inh = PAFAH1B2 (human) inhibition | hit rate 1.2% among 340,000 | recombinant PAFAH1B2, FP-rhodamine activity probe, fluorescence polarization | AID 492953 | inhibition, % at 3.39 µM | P68402;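 active means inhibition above the mean of all tested compounds plus 3 SD, cut at about 24% in these data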;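 further: 0% = enzyme with DMSO and 100% = wells lacking PAFAH1B2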
Target sequence (P68402 whole entry, looked up): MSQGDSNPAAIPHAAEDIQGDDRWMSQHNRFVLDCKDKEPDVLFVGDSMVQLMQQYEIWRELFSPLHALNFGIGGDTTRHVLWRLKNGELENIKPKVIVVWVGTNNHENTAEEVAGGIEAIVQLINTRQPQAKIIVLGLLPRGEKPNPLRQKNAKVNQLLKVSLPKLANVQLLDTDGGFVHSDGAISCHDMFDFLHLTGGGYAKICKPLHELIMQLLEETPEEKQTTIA
pPAFAH FP inh = pPAFAH (human) enzyme inhibition | recombinant pPAFAH, FP-rhodamine probe fluorescence polarization | inhibition, % at 3.39 µM | hit rate 1.5% among 330,000;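 active means inhibition above the mean inhibition across the screen plus 3 SD, cut at about 25% in these data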;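 further: inhibitors block binding of the rhodamine activity-based probe so polarization drops; 0% = enzyme with DMSO and 100% = wells lacking pPAFAH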
PAFAH2 inh = PAFAH2 (human) inhibition; Q99487; recombinant PAFAH2, FP-rhodamine activity probe, fluorescence polarization; inhibition, % at 3.39 µM; hit rate 0.99% among 340,000; AID 492956;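 active means inhibition above the mean over all tested compounds plus 3 SD, cut at about 30% in these data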;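 further: inhibitors block probe labeling of enzyme so polarization drops; 0% = enzyme with DMSO and 100% = wells lacking PAFAH2 protein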
Numbers without * were called inactive; · = no result shown.

SMILES	ASAP1 inh	ARFGAP1 inhibitor	PAFAH1B3 FP inh	PAFAH1B2 FP inh	pPAFAH FP inh	PAFAH2 inh
C[C@H]1Cn2cnc(C(=O)N(C)Cc3ccccc3)c2C(=O)N1	2	4	·	·	·	·
COc1ccc(CNC(=O)C(=O)NCCC2CCCCN2S(=O)(=O)c2cccs2)cc1 (stereo not drawn)	11	24	-1	25*	2	-2
CCCCCCN1C[C@H](O)[C@@H](n2cc(C3CC3)nn2)C[C@@H]1c1ccc(OC)cc1	-5	4	·	·	·	·
O=C1C(C2=C(O)c3ccccc3C2=O)=Nc2ccccc21	39*	16	55*	20	26*	53*
Cc1ccc(S(=O)(=O)N2[C@@H](c3ccc(Br)cc3)C(C(=O)O)=CC[C@H]2c2ccc(Cl)c(Cl)c2)cc1	-22	-21	0	87*	21	0
O=C(CCc1nnc(CCCc2ccccc2)o1)NCCc1ccccc1	-16	-2	-1	24*	1	1
Cc1cnc(C(=O)OCC(=O)Nc2ccc(C)c(S(=O)(=O)N3CCOCC3)c2)cn1	2	-7	14	3	-4	-1
COc1ccc2c3c(cccc13)OC2=O	1	-17	10	-3	4	12
CCN(CC)S(=O)(=O)c1ccc2c(c1)nc(SC(C)C(N)=O)n2-c1ccc(OC)cc1 (stereo not drawn)	14	-4	2	-2	26*	5
O=C(O)c1cccc(N/N=C(\N=Nc2ccccc2)c2ccccc2)c1	-7	-5	-5	3	25*	17
CCN(CC)c1ccc(C(=O)OCC(=O)N(C(C)C)C(C)C)cc1	-2	3	6	5	6	27
CC1CCN(C(=O)COC(=O)CCC(=O)c2ccc(F)cc2)CC1	8	-10	·	·	12	·
O=C1C=C(c2cccc3c2Oc2ccccc2S3)C[C@@H](c2ccc3c(c2)OCO3)C1	-7	5	·	·	·	·
O=C(CNC(=O)c1ccccc1)OCc1nnc(-c2ccccc2)o1	3	10	-3	1	5	6
CN(c1ccc(NC(=O)CCc2c[nH]c3ccccc23)cc1)c1ccccn1	-2	-1	·	·	·	·
Cc1ccc(NS(=O)(=O)c2ccc(OCC(=O)NCc3cccnc3)cc2)cc1	-9	-3	5	2	26*	-4
CCSc1ccc([C@@H]2[C@H]3C(=O)N(CC)C(=O)[C@H]3[C@]3(C(=O)OC)CCCCN23)cc1OC	·	·	2	7	5	-2
CC1CCCCC1NC(=O)CSc1nnc(COc2ccc(Cl)cc2)o1 (stereo not drawn)	-1	-3	10	29*	-1	-13
COc1ccccc1NS(=O)(=O)c1ccc(C(N)=O)cc1	-11	14	1	3	-3	-4
Cc1cc(-c2nnc3n2N=C(c2ccc(-c4ccccc4)cc2)CS3)n[nH]1	10	20	5	-5	2	5
CC1CC(NC(=O)/C=C/C(=O)O)CC(C)(C)C1 (stereo not drawn)	10	0	4	24*	4	7
O=C(NNC(=O)c1cc2ccccc2cc1O)Nc1ccc(Br)cc1	-6	-4	11	3	26*	-10
COc1ccc2nc(NC(=O)CN(c3ccc(C)cc3)S(=O)(=O)c3c(C)nn(C)c3C)sc2c1	7	28*	-3	2	-4	-2
O=C(O)CC/C(=N/NC(=O)CNC(=O)Cc1ccc(Cl)cc1)c1ccccc1	2	-4	8	24*	16	-2
COc1ccc(OC)c(C2Nc3c(Cl)ccc(C(=O)O)c3C3C=CCC32)c1 (stereo not drawn)	-4	5	2	2	25*	4
SMILES	ASAP1 inh	ARFGAP1 inhibitor	PAFAH1B3 FP inh	PAFAH1B2 FP inh	pPAFAH FP inh	PAFAH2 inh
CCCCCCC[C@@H](C/C=C/CCC(=O)O)OC	3	1	8	10	11	0
O=C(N[C@H](C(=O)N1CCC[C@H]1C(=O)NCCc1ccccc1Cl)c1ccccc1)c1cccs1	-7	11	·	·	·	·
CCO/C=C1/C(=O)N(Cc2ccccc2)C(=O)c2ccccc21	31*	18	13	5	2	4
O=C(Nc1cccc([N+](=O)[O-])c1)OCc1ccc2c(c1)OCO2	14	14	·	·	·	·
COC(=O)c1cc(S(=O)(=O)NCCc2ccc(Cl)cc2)c[nH]1	3	-9	2	26*	11	3
O=C(CCl)N1CCN2C(=O)c3ccccc3C12c1ccc(Cl)cc1 (stereo not drawn)	-7	7	10	4	-1	2
